How the values were obtained:
Type in all cases: functional
Details in all cases: read-out: GI
[1] = test system: IGROV-1; assay: Antitumor activity against human IGROV-1 cells assessed as growth inhibition at 10 uM relative to control
In short: (§1)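 After drug addition, plates were incubated 48 h at 37 °C under 5% CO2. Adherent cells were fixed with cold TCA (10% final, 60 min, 4 °C) and suspension cells with 16% final TCA. Staining used 0.4% SRB in 1% acetic acid, solubilized in 10 mM trizma, read at A515. Percent growth was calculated from time-zero, control and treated absorbances.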

[2] = test system: SF-295; assay: Antitumor activity against human SF-295 cells assessed as growth inhibition at 10 uM relative to control; in short: as §1
[3] = test system: NCI-H460; assay: Antitumor activity against human NCI-H460 cells assessed as growth inhibition at 10 uM relative to control; in short: as §1
[4] = test system: TK-10; assay: Antitumor activity against human TK-10 cells assessed as growth inhibition at 10 uM relative to control
In short: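 Drug exposure 48 h at 37 °C, 5% CO2. Adherent cells fixed with cold TCA (10% final), suspension cells with TCA (16% final). Stained with 0.4% SRB in 1% acetic acid, dissolved in 10 mM Tris, A515. Growth relative to time-zero and untreated control.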

[5] = test system: MDA-MB-435; assay: Antitumor activity against human MDA-MB-435 cells assessed as growth inhibition at 10 uM relative to control; in short: as §1
[6] = test system: OVCAR-5; assay: Antitumor activity against human OVCAR-5 cells assessed as growth inhibition at 10 uM relative to control; in short: as §1
[7] = test system: NCI-H322M; assay: Antitumor activity against human NCI-H322M cells assessed as growth inhibition at 10 uM relative to control; in short: as §1
[8] = test system: HCC 2998; assay: Antitumor activity against human HCC 2998 cells assessed as growth inhibition at 10 uM relative to control; in short: as §1
[9] = test system: EKVX; assay: Antitumor activity against human EKVX cells assessed as growth inhibition at 10 uM relative to control; in short: as §1
[10] = test system: A498; assay: Antitumor activity against human A498 cells assessed as growth inhibition at 10 uM relative to control; in short: as §1
[11] = test system: OVCAR-8; assay: Antitumor activity against human OVCAR-8 cells assessed as growth inhibition at 10 uM relative to control; in short: as §1
[12] = test system: HL-60; assay: Antitumor activity against human HL-60 cells assessed as growth inhibition at 10 uM relative to control; in short: as §1
[13] = test system: Hs-578T; assay: Antitumor activity against human Hs-578T cells assessed as growth inhibition at 10 uM relative to control; in short: as §1
[14] = test system: M14; assay: Antitumor activity against human M14 cells assessed as growth inhibition at 10 uM relative to control; in short: as §1

Row | SMILES | inhibition of growth at 10 µM [1] [%] | inhibition of growth at 10 µM [2] [%] | inhibition of growth at 10 µM [3] [%] | inhibition of growth at 10 µM [4] [%] | inhibition of growth at 10 µM [5] [%] | inhibition of growth at 10 µM [6] [%] | inhibition of growth at 10 µM [7] [%] | inhibition of growth at 10 µM [8] [%] | inhibition of growth at 10 µM [9] [%] | inhibition of growth at 10 µM [10] [%] | inhibition of growth at 10 µM [11] [%] | inhibition of growth at 10 µM [12] [%] | inhibition of growth at 10 µM [13] [%] | inhibition of growth at 10 µM [14] [%]
1 | CC1=NN(c2nc(-c3ccc(Cl)cc3)c(C#N)c(N3CCOCC3)n2)C(=O)C1 | 19 | < 1 | < 1 | < 1 | 12.2 | 15.2 | < 1 | < 1 | 11.2 | 42 | < 1 | 18.2 | 45.4 | 10
2 | N#Cc1c(-c2ccc(Cl)cc2)[nH]c(=S)[nH]c1=O | < 1 | < 1 | < 1 | < 1 | < 1 | 33.4 | < 1 | < 1 | < 1 | < 1 | < 1 | < 1 | < 1 | < 1
3 | CSc1nc(-c2ccc(Cl)cc2)c(C#N)c(N2CCOCC2)n1 | 11.8 | < 1 | < 1 | < 1 | < 1 | < 1 | < 1 | < 1 | 15.1 | 54.3 | < 1 | < 1 | < 1 | < 1
4 | N#Cc1c(-c2ccc(Cl)cc2)nc(N/N=C2/C(=O)Nc3ccccc32)nc1N1CCOCC1 | < 1 | < 1 | 17.6 | < 1 | < 1 | < 1 | < 1 | < 1 | < 1 | < 1 | < 1 | < 1 | < 1 | < 1
5 | CSc1nc(O)c(C#N)c(-c2ccc(Cl)cc2)n1 | < 1 | < 1 | < 1 | < 1 | < 1 | < 1 | < 1 | < 1 | < 1 | < 1 | < 1 | < 1 | < 1 | < 1
6 | N#Cc1c(-c2ccc(Cl)cc2)nc(N/N=C/c2cccc([N+](=O)[O-])c2)nc1N1CCOCC1 | 28.1 | < 1 | 14.5 | 25.6 | 12.1 | 10.2 | 14.3 | < 1 | 33.8 | 47.5 | 12.5 | 13.5 | < 1 | 16.4
7 | Cc1cc(C)n(-c2nc(-c3ccc(Cl)cc3)c(C#N)c(N3CCOCC3)n2)n1 | 23.4 | < 1 | < 1 | < 1 | < 1 | < 1 | < 1 | < 1 | 34.9 | 46.3 | < 1 | < 1 | 12.3 | < 1
8 | N#Cc1c(-c2ccc(Cl)cc2)nc(NN2C(=O)CCC2=O)nc1N1CCOCC1 | < 1 | < 1 | < 1 | < 1 | < 1 | < 1 | < 1 | < 1 | < 1 | < 1 | < 1 | < 1 | < 1 | < 1
9 | N#Cc1c(-c2ccc(Cl)cc2)nc(NN2C(=O)c3ccccc3C2=O)nc1N1CCOCC1 | < 1 | < 1 | < 1 | < 1 | < 1 | < 1 | < 1 | < 1 | < 1 | < 1 | < 1 | < 1 | < 1 | < 1
10 | N#Cc1c(-c2ccc(Cl)cc2)nc(N/N=C2/C(=O)Nc3ccc(Cl)cc32)nc1N1CCOCC1 | < 1 | < 1 | < 1 | < 1 | < 1 | < 1 | < 1 | < 1 | 13.9 | 26.9 | < 1 | < 1 | < 1 | < 1
11 | N#Cc1c(-c2ccc(Cl)cc2)nc(N/N=C/c2ccco2)nc1N1CCOCC1 | 74.2 | 26.2 | 31.8 | 37.6 | 20.6 | 23.1 | 30.6 | 25.2 | 53.5 | < 1 | 21.1 | < 1 | 31.8 | 28.6
12 | N#Cc1c(-c2ccc(Cl)cc2)nc(N/N=C/c2cccc(F)c2)nc1N1CCOCC1 | 17.4 | < 1 | < 1 | < 1 | < 1 | < 1 | < 1 | < 1 | 26.2 | 17 | < 1 | < 1 | < 1 | < 1
13 | N#Cc1c(-c2ccc(Cl)cc2)nc(N/N=C/c2cccc(Br)c2)nc1N1CCOCC1 | 16.4 | < 1 | 13.1 | < 1 | < 1 | 17.9 | < 1 | < 1 | 31.2 | < 1 | < 1 | 59.4 | 17.9 | 37.6
14 | N#Cc1c(-c2ccc(Cl)cc2)nc(NN)nc1N1CCOCC1 | 15.9 | < 1 | < 1 | < 1 | < 1 | < 1 | < 1 | < 1 | 14.3 | 27.8 | < 1 | < 1 | < 1 | < 1
15 | N#Cc1c(-c2ccc(Cl)cc2)nc(N2NC(=O)CC2=N)nc1N1CCOCC1 | < 1 | < 1 | < 1 | < 1 | < 1 | < 1 | < 1 | < 1 | < 1 | 34.3 | < 1 | < 1 | < 1 | < 1

From ChEMBL document CHEMBL5376013, “Design, synthesis and biological evaluation of novel morpholinopyrimidine-5-carbonitrile derivatives as dual PI3K/mTOR inhibitors” (RSC Med Chem, 2024)
